PLCg1 inh = blocks human PLC-gamma1 enzyme activity; 0.84% of 370,000 active; inhibition, % at 12.2 µM; AID 720700; P19174; purified PLC-gamma1, fluorogenic substrate, fluorescence; in the data active = inhibition above about 9.5%
PLCb3 inh = blocks human PLC-beta3 enzyme activity; 0.18% of 370,000 active; Q01970; Purified PLC-beta3, fluorogenic substrate, fluorescence; inhibition, % at 12.2 µM; AID 720704;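 also: 0% = median of compound wells on plate and 100% = full blocker control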
ADAM17 inh = inhibitors of human ADAM17. AID 720648. inhibition, % at 6.95 µM. 0.83% of 370,000 active. recombinant ADAM17, EDANS/DABCYL FRET peptide cleavage;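 active = inhibition above the mean of compounds lying between control limits plus 3 SD, set per campaign, cut at about 8.5% in these data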;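 also: 0% = DMSO-only wells as the low control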
DDE Tn7 FP inh = disrupts Tn7 cyclic peptide binding to fibrin D-Dimer-E complex; 0.13% of 370,000 active; FP displacement of FITC-Tn7 peptide from fibrin DD(E); 0% = median of compound wells per plate; P02675; inhibition, % at 8.3 µM; AID 720508;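 active = inhibition above the mean of compounds falling within the control limits plus 3 SD of them, cut at about 14% in these data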;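 also: 0% = plate median of compound wells and 100% = 10 µM Aha-Tn7 peptide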
Target sequence (P02675 whole entry, looked up): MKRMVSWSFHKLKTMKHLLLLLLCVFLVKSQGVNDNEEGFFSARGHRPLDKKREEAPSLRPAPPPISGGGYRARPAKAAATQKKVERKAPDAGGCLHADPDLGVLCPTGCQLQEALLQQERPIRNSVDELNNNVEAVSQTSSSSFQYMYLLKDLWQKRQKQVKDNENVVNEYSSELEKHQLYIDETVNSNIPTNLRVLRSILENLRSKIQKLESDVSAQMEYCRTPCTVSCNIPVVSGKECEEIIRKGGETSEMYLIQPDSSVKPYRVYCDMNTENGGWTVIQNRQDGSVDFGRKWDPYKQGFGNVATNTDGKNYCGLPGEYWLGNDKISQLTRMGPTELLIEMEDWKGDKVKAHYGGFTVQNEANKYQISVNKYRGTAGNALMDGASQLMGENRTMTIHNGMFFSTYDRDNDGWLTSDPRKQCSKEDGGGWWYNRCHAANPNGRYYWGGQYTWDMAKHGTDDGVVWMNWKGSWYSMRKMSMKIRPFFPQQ
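Test system – human fibrin DD(E) · Times – 10 min preincubation, 3 h with tracer, room temperature · Detection – fluorescence polarization of the labelled Tn7 tracer · Measure – percent inhibition normalized to high-control wells · Benchmarks – high control wells with 10 µM unlabelled Aha-Tn7 peptide (full inhibition) · Repeats – singlicate testing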
ADAM10 inh = ADAM10 inhibition, QFRET primary screen. O14672. recombinant ADAM10, EDANS/DABCYL FRET peptide cleavage, 3 h. inhibition, % at 7 µM. 0.62% of 370,000 active. AID 720582;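 active = inhibition above a per-campaign cutoff equal to the mean of compounds falling between control-based bounds plus 3 SD, cut at about 20% in these data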;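 also: 0% = DMSO wells while the 100% control is not disclosed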
DDE Tn6 FP inh = disrupts Tn6 cyclic peptide binding to fibrin D-Dimer-E complex. P02675. Fibrin DD(E) TRITC-Tn6 fluorescence polarization displacement. inhibition, % at 8.3 µM. 0.21% of 370,000 active. AID 720509;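 active = inhibition above a per-campaign cutoff: mean of compounds within control limits plus 3 SD, cut at about 15% in these data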;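 also: 0% = median of all compound wells on the plate and 100% = blocking peptide control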
PLCg1 ctr = counter-screen for PLC-beta3 inhibitors: inhibitors of human PLC-gamma1. 3.1% of 3,300 active. shares compounds with PLCg1 inh. purified PLC-gamma1, fluorogenic substrate, fluorescence. AID 743258. inhibition, % at 12.3 µM; in the data active = inhibition above about 9.5%
PLCb3 confirm = human PLC-beta3 inhibition, confirmation. inhibition, % at 12.3 µM. purified PLC-beta3, fluorogenic substrate fluorescence. shares compounds with PLCg1 inh. AID 743261. 1% of 3,300 active
The depositor's hits bear a star; / = no result shown. A selection: hits, their analogues and other compounds. The true share with any hit is near 2.3%. Rule as the data show it, unless noted: active = inhibition above about 11%; inactive = the rest.

SMILES	PLCg1 inh	PLCb3 inh	ADAM17 inh	DDE Tn7 FP inh	ADAM10 inh	DDE Tn6 FP inh	PLCg1 ctr	PLCb3 confirm
CCOc1cc(CNCC(C)C)c(Cl)cc1OCC(=O)Nc1ccccc1	-1	-3	-4	-2	2	-5	/	/
CCNC(=S)N/N=C/c1ccc(OCC(=O)Nc2ccc(OC)cc2)c(OC)c1	16*	17*	7	-6	1	0	5	-1
Fc1cc(F)c(CSc2nnc(-c3cccnc3)n2Cc2ccccc2)cc1F	2	1	-1	-7	1	8	/	/
O=c1c2ccc(Cl)cc2[nH]c(=S)n1CCCN1CCOCC1	3	12*	3	2	8	12	-5	-3
Cc1ccc(NC(=S)NC2CC3CCC(C2)N3Cc2ccco2)cc1C (centres undefined)	13*	6	5	0	8	-2	-5	-2
Cc1cccn2cc(CCNC(=O)c3ccco3)nc12	1	0	-1	-6	-11	-9	/	/
COc1ccc(C2c3c(ncn(Cc4ccco4)c3=N)Oc3ccc4ccccc4c32)cc1 (centres undefined)	-62	-59	-4	2	15	-6	/	/
Cc1ccc(NC(=O)c2cccc(NC3=NC4CS(=O)(=O)CC4S3)c2)cc1 (centres undefined)	0	2	2	-6	-4	1	/	/
CCCCNC(=O)C[C@H]1C[C@@]2(C(=O)OC)C(=C[C@H](C3CCCC3)O[C@@H]2C)N(Cc2ccccc2)C1=O	0	1	-4	0	0	4	/	/
CCNCc1cc(OCC)c(OCC(=O)NCCc2ccccc2)cc1Cl	12*	-5	5	-1	14	3	-8	-2
Cn1c(C(O)c2ccc(Br)cc2)nc(Cl)c1Cl (centres undefined)	4	-13	-2	-3	7	2	/	/
CCCCCCOc1ccc(/C(N)=N/O)cc1	12*	6	4	9	9	-7	-8	-1
CCCCOc1ccc(Br)cc1CSC(=N)N	10*	-2	-4	-5	-3	-6	-2	0
COc1ccc(CCNC(=O)c2c(O)c3c([nH]c2=O)CCCC3)cc1	11*	9	5	-4	4	-10	-4	-4
CC(C)[C@@H](C)/C=C/[C@@H](C)[C@H]1CC[C@@H]2[C@]1(C)CCC1[C@]23C=C[C@]2(C[C@@H](O)CC[C@]12C)N(c1ccc(Br)cn1)O3 (some centres undefined)	9.9*	-6	3	1	3	-4	-1	1
CC1CCCCC1NC(=O)c1cccc(NC2=NC3CS(=O)(=O)CC3S2)c1 (centres undefined)	10.0*	6	4	-5	0	1	-3	-2
O=C(Nc1cc2c(cc1[N+](=O)[O-])OCCO2)c1cccnc1	10*	7	-3	6	-11	-7	-3	-1
O=C(NCCCN1CCOCC1)C(=O)NCCc1ccccc1	12*	5	4	-7	11	0	-4	0
COC(=O)c1cc(S(=O)(=O)N2CCCN(C(C)=O)CC2)cn1C	-1	4	0	-6	-1	-4	/	/
Cc1ccccc1CN1CCCCC(NC(=O)c2ccccc2F)C1=O (centres undefined)	0	2	-7	3	-3	6	/	/
CCCNC(=O)c1c(O)c2c([nH]c1=O)CCCC2	0	4	2	3	1	6	/	/
COC1OC2COC(c3ccccc3)OC2C(NC(C)=O)C1OC(C)=O (centres undefined)	10*	14*	6	2	11	-2	1	4
COc1ccc(CN(C)C(=O)c2ccc(NS(=O)(=O)c3ccc4[nH]c(=O)[nH]c4c3)cc2)c(OC)c1	15*	-2	0	2	3	1	1	-5
CCOC(=O)c1csc(NC(=O)CC2CCCC2)n1	1	-7	-3	0	0	-11	/	/
Cc1ccc(Nc2nc(Oc3ccc(=O)[nH]n3)nc(N(C)C)n2)cc1	10.0*	3	2	-2	-8	-14	-8	-1
SMILES	PLCg1 inh	PLCb3 inh	ADAM17 inh	DDE Tn7 FP inh	ADAM10 inh	DDE Tn6 FP inh	PLCg1 ctr	PLCb3 confirm
CCCCCN1CCCCC(NC(=O)C(C)(C)C)C1=O (centres undefined)	1	2	-5	0	-7	5	/	/
CC(=O)NCC1COc2ccccc2O1 (centres undefined)	4	-3	-2	0	4	2	/	/
CCOC(=O)c1cc(-c2csc(Nc3c(C)cc(C)cc3C)n2)on1	9.8*	1	8	-1	6	-7	-8	-4
O=C1CSc2ccccc2N1	11*	5	4	-1	-9	-6	-1	-1
OC(CNCCNc1ncccc1C(F)(F)F)Cn1ccc2ccccc21 (centres undefined)	0	-7	0	-5	0	-2	/	/
COC(=O)[C@]12C[C@H](CC(=O)NCC3CCCCC3)C(=O)N(Cc3ccco3)C1=C[C@H](C1CCCC1)O[C@@H]2C	0	4	1	-4	5	-1	/	/
CCOC(=O)c1csc(NNC=O)n1	1	11*	1	2	4	3	-6	-1
CCCC(=O)N1CCC[C@]2(CC[C@@H](CCC(=O)N(CC)CC)O2)C1	2	3	-1	-7	-2	2	/	/
CCOC(=O)[C@@]12CN(C(=O)OC(C)(C)C)CC=C1N(Cc1ccc(OC)cc1)C(=O)[C@H]2CC(=O)N1CCCCC1	-2	0	-3	-4	-8	0	/	/
O=C(NC1CCCCC1)c1cc(-n2cnnc2)ccc1Cl	9.8*	-3	-3	4	-2	-3	2	4
COc1ccc(-c2nnc(SCC(=O)Nc3ccccc3)n2C)cc1	13*	2	2	-5	0	0	-7	-3
O=C1CCC[C@H]2C[C@H](NCc3ccc(Br)cc3)CC[C@]23CCCN13	-2	1	0	-2	3	-7	/	/
COc1ccc(CN2C(=O)CN=C2Nc2cccc(C)c2C)cc1	9.8*	6	5	-3	8	5	-4	-1
O=C(Nc1ccc2c(c1)OCCO2)c1cc(-n2cnnc2)ccc1Cl	11*	6	0	-3	6	-8	-8	-5

High-throughput results as filed in PubChem BioAssay.
